Screens: PubChem, SRMLSC
Lung fibro prol = antiproliferative effect on LL 47 fibroblasts – human, LL 47 cells, CellTiter-Glo luminescence, primary screen; viability, % at 10 µM; AID 719, 2007; LL 47 human lung fibroblast viability, ATP luminescence; hits give low values; 85,000 compounds, 1.1% hits;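 active = viability at or below 50% in the single dose screen; inactive = viability above 50%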;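 note: compound exposure lasted 72 h before the ATP readout; 100% = median luminescence of untreated cell-only wells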
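Signal: luminescent ATP detection, CellTiter-Glo; assay system: LL 47 human lung fibroblasts; input: 1,150 cells/well; incubation: overnight cell rest, 72 h compound treatment at 37 °C; measure: % viability versus median cells-only luminescence; medium: IMEM growth medium with 15% fetal bovine serum; dosing: compound addition at 0.1% DMSO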
HCT116 PTEN-null = growth suppression of PTEN-null HCT116, primary screen, cell-based, CellTiter-Glo | HCT116 PTEN-null viability, 60 h; hits give low values | viability, % at 10 µM | 140,000 compounds, 1.2% hits;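 active = viability at or below a set limit, 4 SD under the median of all tested compounds, cut at about 3.7% in these data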;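 note: PTEN knockout HCT116 line with beta catenin targeted HCT116 as companion control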
H69AR inhibit = proliferation blockers of H69AR lung cancer cells, primary screen, cell-based, human, 86K library | H69AR lung tumor viability, ATP luminescence, 72 h; hits give low values | viability, % at 10 µM | 85,000 compounds, 6% hits;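 active = viability at or below 40%; inactive = viability above 40%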;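 note: multidrug resistant small cell line overexpressing MRP-1 efflux transporter; 100% = mean luminescence of untreated control wells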
HCT116 bCat-KO = primary screen for growth suppressors in beta-catenin knockout HCT116 cells (colon tumor, human). HCT116 beta-catenin knockout viability, CellTiter-Glo, 60 h; hits give low values. viability, % at 10 µM. AID 818, 2007. 140,000 compounds, 1.5% hits;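 active = viability at or under a set limit, the compound median less 4 SD, cut at about 6% in these data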;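 note: 0% = Hyamine 1622 control at 20 µM and 100% = untreated cell control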
HUVEC inhibit = inhibitors of HUVEC proliferation, primary screen, cell-based, 384-well; CellTiter-Glo luminescence, 72 h; hits give low values; viability, % at 10 µM (by protocol); 86,000 compounds, 1.1% hits; AID 648, 2007;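 active = viability at or below 30%; inactive = viability above 30%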;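 note: 100% = median luminescence of DMSO-only cell control wells on each plate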
* marks the source's active call; other numbers are inactive results; nt = no result given. Shown is part of a subset that was picked to be rich in hits.

SMILES	Lung fibro prol	HCT116 PTEN-null	H69AR inhibit	HCT116 bCat-KO	HUVEC inhibit
CCOC(=O)c1c(C)[nH]c(C(=O)OCC(=O)Nc2cc(Cl)ccc2OC)c1C	66	12	2.6*	10	65
COC(=O)c1ccc(C(=O)OC)c(NC(=S)N2CCC(C)CC2)c1	nt	100	nt	94	nt
Cc1ccc(NC(=O)NC2CCN(CC(=O)Nc3nccs3)CC2)cc1	100	112	75	103	98
CCC(Sc1nnc2c3ccccc3n(CC)c2n1)C(=O)Nc1sc2c(c1C#N)CCCC2 (centres undefined)	nt	1.4*	nt	1.4*	nt
CCN(CC)CCNC(=O)c1ccc(N2CCCCC2)c(NS(=O)(=O)c2ccc(C)cc2)c1	67	1.8*	77	1.8*	66
COc1ccc(-c2nn(-c3ccccc3)cc2/C=N/NC(=O)c2ccc(Br)o2)cc1	nt	6	nt	5.0*	nt
Clc1ccc(Cn2ncc3c(NCc4ccccc4)ncnc32)cc1	55	31	22*	34	57
COc1ccc(-c2cn[nH]c2-c2ccc(OCc3ccc([N+](=O)[O-])cc3)cc2O)cc1	nt	36	nt	51	nt
CCOC(=O)CNS(=O)(=O)c1cc(-c2nnc(Nc3ccc4c(c3)OCO4)c3ccccc23)ccc1C	nt	3.5*	nt	3.6*	nt
COc1ccc(C2C3=C(CC(C)(C)CC3=O)OC(N)=C2[N+](=O)[O-])cc1 (centres undefined)	nt	92	nt	94	nt
COc1cccc(-c2cc(C(=O)Nc3cccnc3)no2)c1	85	88	96	78	57
O=C(COC(=O)CC1CCCC1)Nc1cc2c(cc1Cl)C(=O)c1ccccc1C2=O	79	79	19*	68	32
Cc1nn(-c2ccccc2)c2c1C(c1ccc([N+](=O)[O-])cc1)N1C(=N2)C(=O)Nc2ccccc21 (centres undefined)	nt	32	nt	42	nt
CNC(=O)c1nc(C)n(-c2cc(Cl)ccc2Cl)n1	nt	90	nt	87	nt
CCN1c2ccccc2NC2C1C(C(C)=O)C(=O)N2c1ccc(Cl)cc1 (centres undefined)	79	69	18*	75	54
CC(C)CC(NC(=O)C(NC(=O)C(Cc1ccc(OCc2ccccc2)cc1)NC(=O)OC(C)(C)C)C(C)C)C(N)=O (centres undefined)	nt	12	nt	5.5*	nt
COc1ccccc1NC(=O)c1nc[nH]c1C(=O)Nc1ccccc1OC	91	82	39*	83	95
Cc1ccccc1C(=O)c1cccn1CC(=O)NCc1ccc2c(c1)OCO2	95	121	90	101	96
CCn1c(SCC(=O)c2ccc(O)c(O)c2)nnc1-c1ccccc1OC	79	96	36*	67	76
Cc1cc(NC(=O)CN2CC(C)OC(C)C2)n(-c2nc3ccccc3s2)n1 (centres undefined)	89	91	43	90	90
COc1cccc(C2C(C(=O)Nc3ccccc3)=C(C)N=c3s/c(=C/c4ccc(OCC(=O)O)cc4)c(=O)n32)c1 (centres undefined)	nt	102	nt	101	nt
CC(C)OCCCN1C(=O)c2[nH]nc(-c3ccccc3O)c2C1c1cccc(Cl)c1 (centres undefined)	86	19	6.5*	40	5.7*
Cc1nc(Nc2ccc(F)cc2)[nH]c(=O)c1CCC(C)C	nt	49	6.7*	62	75
CCOC(=O)/C(=C\c1ccccc1)C(=O)c1cc(C(C)=O)c(Nc2ccccc2)s1	19*	2.4*	2.1*	7	3.8*
CSc1ccc(S(=O)(=O)NCCSc2ccccn2)cc1	nt	95	nt	89	nt
SMILES	Lung fibro prol	HCT116 PTEN-null	H69AR inhibit	HCT116 bCat-KO	HUVEC inhibit
CCCCCC(=O)N/N=C(\C)c1ccccn1	nt	5	nt	4.3*	nt
COc1cccc(/C=N/n2c(SC)nnc2-c2ccccc2)c1O	89	31	23*	39	51
Cc1ccccc1NC(=O)CSc1nc2n(n1)CCCCC2	nt	103	nt	101	nt
Cc1nc(SCC(=O)N2CCC(C(N)=O)CC2)n[nH]1	92	108	99	100	89
COc1cccc(C2CC3(CC(C)(C)NC(=S)N3)Oc3cc(O)ccc32)c1 (centres undefined)	nt	70	nt	77	nt
O=c1cc2c(nn1Cc1ccccc1Cl)-c1ccccc1CC2	101	98	88	94	109
CCCn1c(NC(=O)c2ccccc2)nc2ccccc21	71	38	31*	42	86
CCCn1ncc(OC)c(Cl)c1=O	nt	108	nt	92	nt
Cc1nc(N)sc1-c1csc(Nc2ccccn2)n1	93	94	72	94	89
N#CC1=C(N)C(C#N)(C#N)[C@H](c2c(F)cccc2F)[C@H]2CC3(CC=C12)OCCO3	59	37	3.0*	43	48
C=CCOc1c(Cl)cc(C2NC(=O)NC(C)=C2C(=O)OC)cc1Cl (centres undefined)	81	64	32*	54	77
Cn1c2ccccc2n2c(=O)c(Cl)c(-c3ccccc3)c(C#N)c12	nt	91	nt	88	nt
COc1ccccc1NC(=O)CSc1nnnn1-c1ccc(C)cc1	101	103	83	86	88
CSCC[C@H](NC(=O)COc1ccc(Cl)cc1)c1nc2ccccc2[nH]1	nt	72	nt	75	nt
O=C1N/C(=C\c2ccccc2)c2ccccc21	75	39	24*	43	43
O=C1CN(C(=O)COc2cccc(F)c2)c2ccccc2N1	nt	91	nt	96	nt
CCOc1ccc(-c2csc(/C(C#N)=C\c3ccc(O)c([N+](=O)[O-])c3)n2)cc1	nt	5	nt	5.5*	nt
CCN(NC(=O)C(O)(c1ccccc1)c1ccccc1)C(=O)c1ccccc1	nt	93	nt	87	nt
CCN1CCCC1CN(Cc1cc2ccc(C)cc2[nH]c1=O)C(=S)Nc1cccc(OC)c1 (centres undefined)	nt	2.5*	nt	3.5*	nt
CCn1c(NC(=O)Nc2cccc(C)c2C)cc2sccc21	nt	87	nt	84	nt
CS(=O)(=O)c1nc(-c2ccc(Br)cc2)cc(-c2ccccc2)c1C#N	1.9*	2.1*	1.2*	1.6*	20*
C=C(C)CN1CCN(c2c(CCC#N)c(C)c(C#N)c3nc4ccccc4n23)CC1	69	3.1*	38*	2.9*	74
Cn1c(=O)c2c(nc(Oc3ccc4c(c3)OCO4)n2Cc2ccc(Br)cc2)n(C)c1=O	30*	nt	18*	nt	22*
COc1ccc2c3c(cccc13)NN=C2C	26*	nt	26*	nt	3.0*
N#Cc1ccc2ccn(CC(=O)NC3CCCCC3)c2c1	100	90	101	82	102
CCOc1ccc(Cl)cc1S(=O)(=O)N1CCN(c2ccc(C)c(C)c2)CC1	91	70	39*	67	93
COc1ccc(/C=C/C(=O)NCCSCc2ccco2)cc1	nt	93	nt	95	nt
Nc1c2c(nc3ccc(Br)cc13)N(Cc1ccccc1)CC2	nt	86	nt	86	nt
Cc1ccc(COc2ccc(/C=N/O)cc2)cc1	nt	98	nt	106	nt
